Bioassay records deposited in PubChem by several laboratories.
Sampled rows, rich in hits. Any-hit rate of the full collection: about 4.5%.
MrgX1 ag = agonists of human MrgX1 receptor; Q96LB2; MrgX1-HEK293 cells, Fluo-4 calcium fluorescence, agonist mode; stronger effect = higher value; B-score at 10 µM; hit rate 0.44% among 310,000;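 active = calcium response B-score plate-corrected fluorescence ratio at least 3 library SD, with starting fluorescence B-score inside 5 SD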
Target sequence (Q96LB2 whole entry, looked up): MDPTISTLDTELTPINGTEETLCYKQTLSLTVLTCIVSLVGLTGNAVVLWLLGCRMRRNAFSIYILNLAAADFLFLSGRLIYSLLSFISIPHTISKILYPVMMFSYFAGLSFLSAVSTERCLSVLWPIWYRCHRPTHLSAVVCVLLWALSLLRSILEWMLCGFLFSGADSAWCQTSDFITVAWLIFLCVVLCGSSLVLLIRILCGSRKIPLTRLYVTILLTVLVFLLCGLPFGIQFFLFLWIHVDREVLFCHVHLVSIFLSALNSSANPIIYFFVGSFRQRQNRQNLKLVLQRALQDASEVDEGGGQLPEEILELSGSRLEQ
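Test system: HEK293 cells stably expressing human MrgX1 receptor; Input: fifteen thousand cells per well; Dosing: compound delivered in addition one of three; Schedule: overnight seeding, then 1 h dark dye loading; Technique: Fluo-4 NW calcium fluorescence; Measure: B-scored fluorescence response ratio; Controls: positive and negative controls per plate.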
RGS4 act = potentiators or activators of RGS4 | B-score at 10 µM | hit rate 0.92% among 310,000 | HEK293 M3R/inducible RGS4, carbachol calcium flux Fluo4; stronger effect = lower value;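 active = B-score of the integrated calcium signal more than 4 SD below the library mean, with starting fluorescence not abnormally high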;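 also: negative B-score means reduced calcium response which marks RGS4 activation or potentiation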
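Assay system: Inducible-RGS4 HEK293 cells carrying M3 receptor | Schedule: Compound preincubation 20 min at room temperature before agonist | Signal: Kinetic calcium fluorescence imaging with Fluo4-AM dye, 2 µM | Read-out basis: B score from integrated fluorescence ratio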
RGS4 block = human RGS4 inhibition; hit rate 0.45% among 310,000; P49798; HEK293 M3R/RGS4 inducible, Fluo-4 calcium flux; stronger effect = higher value; triggered by carbachol at its EC20; B-score at 10 µM; AID 463165;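 active = B-score, a plate-corrected calcium signal, over three deviations above library mean, with baseline fluorescence within five deviations of library mean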;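 also: RGS4 expression induced by doxycycline in cells with stable M3 receptor; B-score is computed from the integrated fluorescence ratio over baseline after carbachol; higher B-score means a larger calcium signal and so more RGS4 inhibition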
Target sequence (P49798 whole entry, looked up): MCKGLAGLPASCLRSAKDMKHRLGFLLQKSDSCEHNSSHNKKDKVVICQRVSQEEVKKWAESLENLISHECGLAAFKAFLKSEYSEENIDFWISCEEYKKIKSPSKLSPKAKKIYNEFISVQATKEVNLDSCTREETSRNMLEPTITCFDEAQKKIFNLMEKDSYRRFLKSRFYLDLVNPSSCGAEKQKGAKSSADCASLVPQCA
MrgX1 PAM = human MrgX1 positive allosteric modulation, primary screen; MrgX1-HEK293, Fluo-4 calcium flux, FDSS; stronger effect = higher value; B-score at 10 µM; hit rate 0.63% among 310,000; AID 588675;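 active = plate-corrected calcium response at least 3 library SD above typical, normal starting fluorescence, not activating the receptor alone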;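 also: compound read alongside a low EC10 to EC30 dose of BAM8-22 agonist; peak minus trough fluorescence over baseline measured at the second addition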
MrgX1 antagonist = antagonists of human MrgX1 receptor; B-score at 10 µM; hit rate 1.3% among 310,000; MRGX1-HEK293 calcium flux, Fluo-4, BAM8-22 antagonism; stronger effect = lower value;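 active = calcium-response B-score plate-corrected more than 3 library SD below zero, starting fluorescence within 5 deviations, no agonist response on first addition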;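 also: peak minus trough fluorescence over baseline after final BAM8-22 challenge near maximal dose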
PHOSPHO1 block = PHOSPHO1 (human) inhibition. recombinant PHOSPHO1, absorbance phosphatase assay. Q8TCT1. AID 1565. inhibition, % at 13.3 µM. hit rate 1.1% among 290,000; in the data active = inhibition above about 60%
* marks the source's active call; other numbers are inactive results.

For CCc1nc(SCC(=O)c2ccccc2)c2c(=O)n(C)c(=O)n(C)c2n1 the results were MrgX1 ag inactive, RGS4 act inactive, RGS4 block inactive, MrgX1 PAM inactive, MrgX1 antagonist inactive and PHOSPHO1 block -0.8.
`CC(C)(CO)NCC(=O)Nc1cc(C(F)(F)F)cc(NC(=O)CNC(C)(C)CO)c1Cl` gave MrgX1 ag inactive, RGS4 act inactive, RGS4 block inactive, MrgX1 PAM inactive, MrgX1 antagonist inactive and PHOSPHO1 block -6.2.
CC(=O)C(Cc1ccccc1)NC(=O)CN(C)Cc1ccccc1Cl (stereo not drawn) was read as MrgX1 ag inactive, RGS4 act inactive, RGS4 block inactive, MrgX1 PAM inactive, MrgX1 antagonist inactive and PHOSPHO1 block 10.3.
Screening CC(=O)Nc1cccc(NC(=O)CSc2nccn2Cc2ccccc2)c1 returned MrgX1 ag inactive, RGS4 act inactive, RGS4 block inactive, MrgX1 PAM inactive, MrgX1 antagonist inactive and PHOSPHO1 block 9.0.
Screening O=C(Nc1cccc(S(=O)(=O)N2CCOCC2)c1)c1ccc2c(=O)n3c(nc2c1)CCCCC3 returned MrgX1 ag inactive, RGS4 act -7.34*, RGS4 block inactive, MrgX1 PAM inactive, MrgX1 antagonist inactive and PHOSPHO1 block 32.1.
Screening Cc1cc(C(=O)O)ccc1-c1ccc(/C=C2\SC(=O)N(CC(=O)Nc3ccc4c(c3)OCO4)C2=O)o1 returned MrgX1 ag inactive, RGS4 act inactive, RGS4 block inactive, MrgX1 PAM inactive, MrgX1 antagonist inactive and PHOSPHO1 block -97.0.
`O=C1c2ccccc2NC(c2ccc(-c3ccc(Br)cc3)o2)N1O` (stereo not drawn) gave MrgX1 ag inactive, RGS4 act inactive, RGS4 block inactive, MrgX1 PAM inactive, MrgX1 antagonist inactive and PHOSPHO1 block 25.7.
For CCOc1ccc(C2C(C#N)=C(N)N3C(=C2C#N)Sc2ccccc23)cc1 (stereo not drawn) the results were MrgX1 ag inactive, RGS4 act inactive, RGS4 block inactive, MrgX1 PAM inactive, MrgX1 antagonist -4.83* and PHOSPHO1 block -24.9.
COc1ccc(N=Nc2nc3cc(Br)c(Br)cc3n2C)c(OC)c1 was read as MrgX1 ag inactive, MrgX1 PAM inactive, MrgX1 antagonist inactive and PHOSPHO1 block 72.2*.
`COc1ccc(-c2cc([C@H]3[C@@H]4C=CCC[C@@]4(C)C(=O)N3Cc3ccccc3)ccc2F)cc1` gave MrgX1 ag inactive, RGS4 act inactive, RGS4 block inactive, MrgX1 PAM inactive, MrgX1 antagonist -5.41* and PHOSPHO1 block 44.1.
Screening COCCNC(=S)NC1CC2CCCC(C1)N2Cc1cccs1 (stereo not drawn) returned MrgX1 ag inactive, RGS4 act inactive, RGS4 block inactive, MrgX1 PAM inactive, MrgX1 antagonist inactive and PHOSPHO1 block 20.1.
For Cc1ccc(Nc2nnc(SCC(=O)NCc3ccco3)s2)cc1 the results were RGS4 act inactive, RGS4 block inactive and PHOSPHO1 block 74.0*.
`CC1=CSC2=NC(=O)/C(=C\c3cccn3-c3ccccc3)C(=N)N12` gave MrgX1 ag inactive, RGS4 act inactive, RGS4 block inactive, MrgX1 PAM 8.76*, MrgX1 antagonist inactive and PHOSPHO1 block -8.9.
Screening CC(=O)Nc1c(NC(=O)CC#N)[nH]c2c(c1=O)c(=O)n(C)c(=O)n2C returned MrgX1 ag inactive, RGS4 act inactive, RGS4 block inactive, MrgX1 PAM inactive, MrgX1 antagonist inactive and PHOSPHO1 block 15.8.
`Cc1cccc(-c2cc(C(=O)Nc3c(C)n(C)n(-c4ccccc4)c3=O)c3ccccc3n2)c1` gave MrgX1 ag inactive, RGS4 act -8.54*, RGS4 block inactive, MrgX1 PAM 6.58*, MrgX1 antagonist inactive and PHOSPHO1 block 13.0.
For CCn1nc([N+](=O)[O-])c2c(-c3nc4ccccc4o3)c(N)n(CCCOC)c2c1=O the results were MrgX1 ag inactive, RGS4 act inactive, RGS4 block inactive, MrgX1 PAM inactive, MrgX1 antagonist inactive and PHOSPHO1 block 95.9*.
Screening O=C(Cc1ccccc1F)Nc1cc(Cl)ccc1N1CCCC1 returned MrgX1 ag inactive, RGS4 act inactive, RGS4 block inactive, MrgX1 PAM inactive, MrgX1 antagonist inactive and PHOSPHO1 block 37.0.
Screening Cc1c(C)n(CCCN(C)C)c2ncnc(NC3CCCCC3)c12 returned MrgX1 ag inactive, RGS4 act inactive, RGS4 block inactive, MrgX1 PAM inactive, MrgX1 antagonist inactive and PHOSPHO1 block 42.2.
COc1ccccc1OCCC(=O)OCC(=O)Nc1ccc(Br)cc1 was read as MrgX1 ag inactive, RGS4 act inactive, RGS4 block inactive, MrgX1 PAM inactive, MrgX1 antagonist inactive and PHOSPHO1 block -11.7.
CCOC(=O)C1=C(c2ccccc2)NC(N)=NC1c1ccc(OCc2ccc(C(=O)OC)cc2)cc1 (stereo not drawn) was read as MrgX1 ag inactive, RGS4 act -6.98*, RGS4 block inactive, MrgX1 PAM inactive, MrgX1 antagonist inactive and PHOSPHO1 block 27.3.
COc1ccc(S(=O)(=O)N2C(=O)/C(=C3\SC(N)=NC3=O)c3ccccc32)cc1 was read as MrgX1 ag inactive, RGS4 act inactive, RGS4 block inactive, MrgX1 PAM inactive, MrgX1 antagonist inactive and PHOSPHO1 block -8.1.
For CC(C)CN(C(=O)COC(=O)COc1ccc2ccccc2c1)c1c(N)n(Cc2ccccc2)c(=O)[nH]c1=O the results were MrgX1 ag inactive, RGS4 act inactive, RGS4 block inactive, MrgX1 PAM inactive and MrgX1 antagonist -6.39*.
For O=C(CSc1nc2ccccc2nc1SCC(=O)N1CCCCC1)N1CCCCC1 the results were MrgX1 ag inactive, RGS4 act inactive, RGS4 block inactive, MrgX1 PAM inactive, MrgX1 antagonist inactive and PHOSPHO1 block 71.1*.
Screening O=C(CN1CCCc2ccccc21)NC(=O)NC1CCCCC1 returned MrgX1 ag inactive, RGS4 act inactive, RGS4 block inactive, MrgX1 PAM inactive, MrgX1 antagonist inactive and PHOSPHO1 block 36.5.
`Cn1nc(-c2ccccc2)c(C#N)c1Sc1cccc(Cl)c1` gave MrgX1 ag inactive, RGS4 act -7.31*, RGS4 block inactive, MrgX1 PAM inactive, MrgX1 antagonist inactive and PHOSPHO1 block 23.4.
Cc1ccc([N+](=O)[O-])cc1N(CC(=O)N1CCCCC1)S(C)(=O)=O was read as MrgX1 ag inactive, RGS4 act inactive, RGS4 block inactive, MrgX1 PAM 7.49*, MrgX1 antagonist inactive and PHOSPHO1 block 47.0.
